Marks after values point to notes of the source that are not given here.
Assay: Phase I safety and tolerability, weekly
Format: in vivo, human
How it was run: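 Oral weekly dose escalation followed a 3+3 design (planned 90, 135, 200, 300mg, intermediate doses allowed), then a modified toxicity-probability-interval confirmation stage. A DLT was any drug-related CTCAE v3.0 ≥G4 hematological, ≥G3 febrile neutropenia or ≥G3 non-hematological toxicity. Safety visits, glucose, C-peptide and HbA1c monitoring followed a fixed schedule; AEs were graded by CTCAE v3.0.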

[1] = 200mg QW, G3, cycle 1, dose-limiting toxicity

NC1(c2ccc(-c3nc4ccn5c(=O)[nH]nc5c4cc3-c3ccccc3)cc2)CCC1 [MK-2206]
Diarrhea, number of AEs (200mg QW, G3, cycle 1): 0 (0)
Dry skin, number of AEs (200mg QW, G3, cycle 1): 0 (0)
Dysgeusia, number of AEs (200mg QW, G3, cycle 1): 0 (0)
Fatigue, number of AEs (200mg QW, G3, cycle 1): 0 (0)
Nausea, number of AEs (200mg QW, G3, cycle 1): 0 (0)
Pruritus, number of AEs (200mg QW, G3, cycle 1): 0 (0)
Stomatitis, number of AEs (200mg QW, G3, cycle 1): 0 (0)
Vomiting, number of AEs (200mg QW, G3, cycle 1): 0 (0)
Dermatitis acneiform, number of AEs [1]: 1^c (1)
Rash (all rash terms collated), number of AEs [1]: 3^c (3)
Anorexia, number of AEs (250mg QW, G1, all cycles): 0 (0)
Dermatitis acneiform, number of AEs (250mg QW, G1, all cycles): 0 (0)
Diarrhea, number of AEs (250mg QW, G1, all cycles): 0 (0)
Dysgeusia, number of AEs (250mg QW, G1, all cycles): 0 (0)
Fatigue, number of AEs (250mg QW, G1, all cycles): 0 (0)
Nausea, number of AEs (250mg QW, G1, all cycles): 0 (0)
Pruritus, number of AEs (250mg QW, G1, all cycles): 0 (0)
Stomatitis, number of AEs (250mg QW, G1, all cycles): 2
Vomiting, number of AEs (250mg QW, G1, all cycles): 0 (0)
Anorexia, number of AEs (250mg QW, G1, cycle 1): 0 (0)
Dermatitis acneiform, number of AEs (250mg QW, G1, cycle 1): 0 (0)
Diarrhea, number of AEs (250mg QW, G1, cycle 1): 0 (0)
Dysgeusia, number of AEs (250mg QW, G1, cycle 1): 0 (0)
Fatigue, number of AEs (250mg QW, G1, cycle 1): 0 (0)
Nausea, number of AEs (250mg QW, G1, cycle 1): 0 (0)
Pruritus, number of AEs (250mg QW, G1, cycle 1): 0 (0)
Stomatitis, number of AEs (250mg QW, G1, cycle 1): 1
Vomiting, number of AEs (250mg QW, G1, cycle 1): 0 (0)
Anorexia, number of AEs (250mg QW, G2, all cycles): 0 (0)
Dermatitis acneiform, number of AEs (250mg QW, G2, all cycles): 0 (0)
Diarrhea, number of AEs (250mg QW, G2, all cycles): 0 (0)
Dry skin, number of AEs (250mg QW, G2, all cycles): 0 (0)
Dysgeusia, number of AEs (250mg QW, G2, all cycles): 0 (0)
Fatigue, number of AEs (250mg QW, G2, all cycles): 0 (0)
Nausea, number of AEs (250mg QW, G2, all cycles): 0 (0)
Pruritus, number of AEs (250mg QW, G2, all cycles): 0 (0)
Rash (all rash terms collated), number of AEs (250mg QW, G2, all cycles): 2
Stomatitis, number of AEs (250mg QW, G2, all cycles): 0 (0)
Vomiting, number of AEs (250mg QW, G2, all cycles): 0 (0)
Anorexia, number of AEs (250mg QW, G2, cycle 1): 0 (0)
Dermatitis acneiform, number of AEs (250mg QW, G2, cycle 1): 0 (0)
Diarrhea, number of AEs (250mg QW, G2, cycle 1): 0 (0)
Dry skin, number of AEs (250mg QW, G2, cycle 1): 0 (0)
Dysgeusia, number of AEs (250mg QW, G2, cycle 1): 0 (0)
Fatigue, number of AEs (250mg QW, G2, cycle 1): 0 (0)
Nausea, number of AEs (250mg QW, G2, cycle 1): 0 (0)
Pruritus, number of AEs (250mg QW, G2, cycle 1): 0 (0)
Rash (all rash terms collated), number of AEs (250mg QW, G2, cycle 1): 1
Stomatitis, number of AEs (250mg QW, G2, cycle 1): 0 (0)
Vomiting, number of AEs (250mg QW, G2, cycle 1): 0 (0)
Anorexia, number of AEs (250mg QW, G3, all cycles): 0 (0)
Dermatitis acneiform, number of AEs (250mg QW, G3, all cycles): 0 (0)
Diarrhea, number of AEs (250mg QW, G3, all cycles): 0 (0)
Dry skin, number of AEs (250mg QW, G3, all cycles): 0 (0)
Dysgeusia, number of AEs (250mg QW, G3, all cycles): 0 (0)
Fatigue, number of AEs (250mg QW, G3, all cycles): 0 (0)
Nausea, number of AEs (250mg QW, G3, all cycles): 0 (0)
Pruritus, number of AEs (250mg QW, G3, all cycles): 0 (0)
Rash (all rash terms collated), number of AEs (250mg QW, G3, all cycles): 2^c (2)
Stomatitis, number of AEs (250mg QW, G3, all cycles): 0 (0)
Vomiting, number of AEs (250mg QW, G3, all cycles): 0 (0)
Anorexia, number of AEs (250mg QW, G3, cycle 1): 0 (0)
Dermatitis acneiform, number of AEs (250mg QW, G3, cycle 1): 0 (0)
Diarrhea, number of AEs (250mg QW, G3, cycle 1): 0 (0)
Dry skin, number of AEs (250mg QW, G3, cycle 1): 0 (0)
Dysgeusia, number of AEs (250mg QW, G3, cycle 1): 0 (0)
Fatigue, number of AEs (250mg QW, G3, cycle 1): 0 (0)
Nausea, number of AEs (250mg QW, G3, cycle 1): 0 (0)
Pruritus, number of AEs (250mg QW, G3, cycle 1): 0 (0)
Stomatitis, number of AEs (250mg QW, G3, cycle 1): 0 (0)
Vomiting, number of AEs (250mg QW, G3, cycle 1): 0 (0)
Rash (all rash terms collated), number of AEs (250mg QW, G3, cycle 1, dose-limiting toxicity): 2^c (2)
Anorexia, number of AEs (300mg QW, G1, all cycles): 0 (0)
Dermatitis acneiform, number of AEs (300mg QW, G1, all cycles): 0 (0)
Diarrhea, number of AEs (300mg QW, G1, all cycles): 0 (0)
Dry skin, number of AEs (300mg QW, G1, all cycles): 0 (0)
Dysgeusia, number of AEs (300mg QW, G1, all cycles): 1 (1)
Fatigue, number of AEs (300mg QW, G1, all cycles): 1 (1)
Nausea, number of AEs (300mg QW, G1, all cycles): 1 (1)
Pruritus, number of AEs (300mg QW, G1, all cycles): 0 (0)
Stomatitis, number of AEs (300mg QW, G1, all cycles): 0 (0)
Vomiting, number of AEs (300mg QW, G1, all cycles): 0 (0)
Anorexia, number of AEs (300mg QW, G1, cycle 1): 0 (0)
Dermatitis acneiform, number of AEs (300mg QW, G1, cycle 1): 0 (0)
Diarrhea, number of AEs (300mg QW, G1, cycle 1): 0 (0)
Dry skin, number of AEs (300mg QW, G1, cycle 1): 0 (0)
Dysgeusia, number of AEs (300mg QW, G1, cycle 1): 1 (1)
Fatigue, number of AEs (300mg QW, G1, cycle 1): 1 (1)
Nausea, number of AEs (300mg QW, G1, cycle 1): 1 (1)
Pruritus, number of AEs (300mg QW, G1, cycle 1): 0 (0)
Stomatitis, number of AEs (300mg QW, G1, cycle 1): 0 (0)
Vomiting, number of AEs (300mg QW, G1, cycle 1): 0 (0)
Anorexia, number of AEs (300mg QW, G2, all cycles): 0 (0)
Dermatitis acneiform, number of AEs (300mg QW, G2, all cycles): 0 (0)
Diarrhea, number of AEs (300mg QW, G2, all cycles): 0 (0)
Dry skin, number of AEs (300mg QW, G2, all cycles): 0 (0)
Dysgeusia, number of AEs (300mg QW, G2, all cycles): 0 (0)
Fatigue, number of AEs (300mg QW, G2, all cycles): 0 (0)
Nausea, number of AEs (300mg QW, G2, all cycles): 0 (0)
Pruritus, number of AEs (300mg QW, G2, all cycles): 0 (0)
Rash (all rash terms collated), number of AEs (300mg QW, G2, all cycles): 2 (2)
Stomatitis, number of AEs (300mg QW, G2, all cycles): 1 (1)
Vomiting, number of AEs (300mg QW, G2, all cycles): 0 (0)
Anorexia, number of AEs (300mg QW, G2, cycle 1): 0 (0)
Dermatitis acneiform, number of AEs (300mg QW, G2, cycle 1): 0 (0)
Diarrhea, number of AEs (300mg QW, G2, cycle 1): 0 (0)
Dry skin, number of AEs (300mg QW, G2, cycle 1): 0 (0)
Dysgeusia, number of AEs (300mg QW, G2, cycle 1): 0 (0)
Fatigue, number of AEs (300mg QW, G2, cycle 1): 0 (0)
Nausea, number of AEs (300mg QW, G2, cycle 1): 0 (0)
Pruritus, number of AEs (300mg QW, G2, cycle 1): 0 (0)
Rash (all rash terms collated), number of AEs (300mg QW, G2, cycle 1): 2 (2)
Stomatitis, number of AEs (300mg QW, G2, cycle 1): 1 (1)
Vomiting, number of AEs (300mg QW, G2, cycle 1): 0 (0)
Anorexia, number of AEs (300mg QW, G3, all cycles): 0 (0)
Dermatitis acneiform, number of AEs (300mg QW, G3, all cycles): 0 (0)
Diarrhea, number of AEs (300mg QW, G3, all cycles): 0 (0)
Dry skin, number of AEs (300mg QW, G3, all cycles): 0 (0)
Dysgeusia, number of AEs (300mg QW, G3, all cycles): 0 (0)
Fatigue, number of AEs (300mg QW, G3, all cycles): 0 (0)
Nausea, number of AEs (300mg QW, G3, all cycles): 0 (0)
Pruritus, number of AEs (300mg QW, G3, all cycles): 0 (0)
Rash (all rash terms collated), number of AEs (300mg QW, G3, all cycles): 3^c (3)
Stomatitis, number of AEs (300mg QW, G3, all cycles): 0 (0)
Vomiting, number of AEs (300mg QW, G3, all cycles): 0 (0)
Anorexia, number of AEs (300mg QW, G3, cycle 1): 0 (0)
Dermatitis acneiform, number of AEs (300mg QW, G3, cycle 1): 0 (0)
Diarrhea, number of AEs (300mg QW, G3, cycle 1): 0 (0)
Dry skin, number of AEs (300mg QW, G3, cycle 1): 0 (0)
Dysgeusia, number of AEs (300mg QW, G3, cycle 1): 0 (0)
Fatigue, number of AEs (300mg QW, G3, cycle 1): 0 (0)
Nausea, number of AEs (300mg QW, G3, cycle 1): 0 (0)
Pruritus, number of AEs (300mg QW, G3, cycle 1): 0 (0)
Stomatitis, number of AEs (300mg QW, G3, cycle 1): 0 (0)
Vomiting, number of AEs (300mg QW, G3, cycle 1): 0 (0)
Rash (all rash terms collated), number of AEs (300mg QW, G3, cycle 1, dose-limiting toxicity): 3^c (3)
drug-related headaches, patients (QW schedule, 4/33): 12.1%
drug-related increased alanine aminotransferase levels, patients (QW schedule, 4/33): 12.1%
drug-related pruritus, patients (QW schedule, 4/33): 12.1%
C-peptide level increase during first cycle (range) (QW schedule, 4 patients with increase): 65.7%-166.6
drug-related stomatitis, patients (QW schedule, 5/33): 15.2%
drug-related decreased appetite, patients (QW schedule, 7/33): 21.2%
time to full resolution of DLTs from onset (QW schedule, 7 of 10 patients with DLTs): 1 to 2 weeks
drug-related vomiting, patients (QW schedule, 8/33): 24.2%
drug-related diarrhea, patients (QW schedule, 9/33): 27.3%
drug-related nausea, patients (QW schedule, 9/33): 27.3%
drug-related rash, patients (QW schedule, 14/33): 42.4%
drug-related fatigue, patients (QW schedule, 15/33): 45.5%
elevated blood glucose levels, patients (QW schedule, 19/33): 57.6%
drug-related AEs, patients (QW schedule, 22/33): 66.7%
post-cycle 1 HbA1c values (QW schedule, all patients assessed): < 7%
G1 hyperglycemia, patients (QW schedule, following 1 cycle, 1/33): 3.0%
DLTs resolved with sequelae of dry skin (QW schedule, of 10 patients with DLTs): 3 patients
patients with increased C-peptide levels during first cycle (QW schedule, patients assessed): 4 of 6
patients who discontinued for drug-related AEs (QW schedule, G3 rash, G3 complete atrioventricular block, G1 rash (n=1 each)): Three
